Experimental data taken from ChEMBL document CHEMBL1146601, “Antileishmanial ring-substituted ether phospholipids” (J Med Chem, 2003).

Tests used:
Leishmania donovani = test: In vitro anti-leishmanial activity against promastigote cultures of Leishmania donovani MON 703; assay type: functional, organism-based
In short: (§1)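 Promastigotes (L. donovani MHOM/IN/80/DD8/LEM 703; L. infantum MHOM/TN/80/IPT1/LEM 235) grown in RPMI 1640 with 10% FCS, L-glutamine and antibiotics at 26 °C. Seeded at 5 × 10^5 cells/mL with 3-fold medium dilutions of a 9.625 mM DMSO solution, 72 h at 26 °C. MTT added for 3 h; SDS/2-propanol stop; A550 (ref 620 nm). IC50 by Hills method.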

Leishmania infantum = test: In vitro anti-leishmanial activity against promastigote cultures of Leishmania infantum MON 235; assay type: functional, organism-based; in short: as §1

SMILES | IC50 (Leishmania donovani) | IC50 (Leishmania infantum)
C[N+](C)(C)CCOP(=O)([O-])OCCCCCC1C2CC3CC(C2)CC1C3 (centres undefined) | 4.02 µM | > 100 µM
CCCCCCCCCCCCCCCCOP(=O)([O-])OCC[N+](C)(C)C [MILTEFOSINE] | 23.7 µM | 22.6 µM
CCCCCCCCCCCCCCC1CCC(OCCOP(=O)([O-])OCC[N+](C)(C)C)CC1 (centres undefined) | 23.7 µM | 23.3 µM
C[N+]1(CCOP(=O)([O-])Oc2ccc(C34CC5CC(CC(C5)C3)C4)cc2)CCOCC1 | > 100 µM | > 100 µM
C[N+](C)(C)CCOP(=O)([O-])OCC12CC3CC(CC(C3)C1)C2 | > 100 µM | > 100 µM
C[N+](C)(C)CCOP(=O)([O-])OCCCCCCOc1ccccc1 | > 100 µM | > 100 µM
C[N+](C)(C)CCOP(=O)([O-])OCCCCCCCCCCCC1C2CC3CC(C2)CC1C3 (centres undefined) | 2.88 µM | 5.97 µM

Other lines, results leading:

IC50 (Leishmania donovani) | IC50 (Leishmania infantum) | SMILES
> 100 µM | > 100 µM | C[N+](C)(C)CCOP(=O)([O-])OCCOc1ccccc1
> 100 µM | > 100 µM | C[N+](C)(C)CCOP(=O)([O-])OCCOc1ccc2ccccc2c1
> 100 µM | > 100 µM | C[N+]1(CCOP(=O)([O-])OCCOc2ccccc2)CCOCC1
> 100 µM | > 100 µM | C[N+]1(CCOP(=O)([O-])OCCOc2ccc3ccccc3c2)CCCCC1
> 100 µM | > 100 µM | C[N+]1(CCOP(=O)([O-])OCCCCCCOc2ccccc2)CCOCC1
